# Article PMC5489371 (Leukemia & lymphoma, 2017)
# Key:
# [1] = tested on: patients treated with single agent panobinostat; details: cited from earlier work
# [2] = tested on: patients with relapsed hematologic malignancies; test: Phase 1 dose escalation trial of single-agent AR-42: safety and tolerability; type: in vivo, human
# [3] = QTc measurement; type: in vivo, human
# [4] = tested on: patients with relapsed MM; test: Response assessment, multiple myeloma patients; type: in vivo, human
# Summary of the method: (§1)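 Open-label, single-centre, first-in-human 3+3 dose-escalation trial. Adults with relapsed or refractory CLL, Hodgkin or non-Hodgkin lymphoma (WHO 2008) or MM (IMWG criteria) had to have had at least one prior therapy; MM patients had prior immunomodulatory agent and proteasome inhibitor. Test compound was given orally Mon/Wed/Fri for three weeks of each 28-day cycle at 20, 40, 50 or 70 mg, until unacceptable toxicity or progression.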
# [5] = tested on: patients with relapsed lymphoma; test: Response assessment, lymphoma patients; type: in vivo, human
# Summary of the method: as §1
# [6] = tested on: patients with relapsed hematologic malignancies; test: Response assessment, all 27 patients; type: in vivo, human; details: 95% CI: 53.7 – 88.8
# Summary of the method: as §1
# [7] = tested on: soluble CD44 (sCD44); test: ELISA for soluble CD44 in serum of MM patients; type: in vivo, human
# Summary of the method: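 Serum from relapsed multiple myeloma patients was collected at baseline before dosing and on cycle 1 day 15. Soluble human CD44 was measured by ELISA following the kit manufacturer's protocol. Patients took the oral HDAC inhibitor Monday, Wednesday and Friday for three weeks, then one week off, in 28-day cycles.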
# [8] = Pharmacokinetic analysis of AR-42 in patient plasma; type: in vivo, human
# [9] = tested on: MM cell lines (U266, H929, RPMI 8226, ARH-77, and IM-9); details: MM cell lines and primary MM cells; cited from earlier work
# [10] = between the 20 and 40 mg dose levels
# [11] = between the 40 and 50 mg dose levels
compound,measurement,setting,value
Cc1[nH]c2ccccc2c1CCNCc1ccc(/C=C/C(=O)NO)cc1 [panobinostat],patients with fatigue,[1],47.4%
AR-42,dose-limiting toxicities (DLTs),[2]; in vivo,no DLTs were evident
same,grade 3 or 4 fatigue,[2]; in vivo,no patient suffered grade 3 or 4 fatigue
same,patients requiring hospitalization,[2]; in vivo,seven
same,patients requiring temporary holds of study treatment,[2]; in vivo,seven
same,"patients with SAEs possibly, probably, or likely related to AR-42",[2]; in vivo,five
same,patients with neutropenia (grade 1 – 3),[2]; in vivo,11 patients
same,patients with neutropenia (grade 1 – 4),[2]; in vivo,12 patients
same,maximum tolerated dose (MTD),"[2]; oral, three times weekly (M-W-F) for three weeks of a 28-day cycle",40 mg
same,"QTc prolongation, highest grade","[3]; all 27 patients, not associated with cardiac events or dose reductions",≤ 1 grade
same,mean maximum QTc change,"[3]; all patients, range 10 – 60, standard deviation 14.5",27.4
same,Cycles of Treatment,"[4]; MM patient ID 1, 20 mg (1a)",1 cycles
same,Cycles of Treatment,"[4]; MM patient ID 4, 40 mg (2a)",3 cycles
same,Cycles of Treatment,"[4]; MM patient ID 5, 40 mg (2a)",18 cycles
same,Cycles of Treatment,"[4]; MM patient ID 6, 40 mg (2a)",3 cycles
same,Cycles of Treatment,"[4]; MM patient ID 7, 40 mg (1b)",3 cycles
same,Cycles of Treatment,"[4]; MM patient ID 8, 40 mg (1b)",1 cycles
same,Cycles of Treatment,"[4]; MM patient ID 10, 50 mg (2b)",1 cycles
same,Cycles of Treatment,"[4]; MM patient ID 11, 50 mg (2b)",1 cycles
same,Cycles of Treatment,"[4]; MM patient ID 12, 50 mg (2b)",1 cycles
same,Cycles of Treatment,"[4]; MM patient ID 13, 50 mg (2b)",3 cycles
same,Cycles of Treatment,"[4]; MM patient ID 17, 70 mg (3b)",5 cycles
same,Cycles of Treatment,"[4]; MM patient ID 20, 40 mg (4b)",2 cycles
same,Cycles of Treatment,"[4]; MM patient ID 21, 40 mg (4b)",1 cycles
same,Cycles of Treatment,"[4]; MM patient ID 22, 40 mg (4b)",2 cycles
same,Cycles of Treatment,"[4]; MM patient ID 25, 40 mg (4b)",2 cycles
same,Cycles of Treatment,"[4]; MM patient ID 26, 40 mg (4b)",1 cycles
same,Cycles of Treatment,"[4]; MM patient ID 27, 40 mg (4b)",3 cycles
same,"duration of disease control, one patient with MM","[4]; human, in vivo",19 months
same,MM patients who progressed during the first cycle,[4]; of 17 MM patients,four
same,"duration of disease control, one patient with mantle cell lymphoma",[5]; ongoing,27 months
same,best response in patients with relapsed lymphoma,[5]; ten patients,stable disease
same,patients with stable disease for between 1 and 3 cycles,[6],20 of 27
same,"reduction of sCD44, mean difference","[7]; 10 MM patients, 95% CI: 3.19–32.72, paired t-test, p=0.0022",17.95
same,MM patients with decreased sCD44 levels,[7]; baseline vs cycle 1 day 15,nine
same,MM patients in whom CD44 decreased more than 20% by day 15,[7]; cycle 1 day 15,four
same,"peak concentration (geometric mean, %CV)","[8]; 20 mg oral, day 19, plasma",0.335 (65.6) μM
same,"peak concentration (geometric mean, %CV)","[8]; 20 mg oral, day one, plasma",0.383 (56.2) μM
same,"peak concentration (geometric mean, %CV)","[8]; 40 mg oral, day 19, plasma",0.830 (27.9) μM
same,"peak concentration (geometric mean, %CV)","[8]; 40 mg oral, day one, plasma",0.794 (23.8) μM
same,"peak concentration (geometric mean, %CV)","[8]; 50 mg oral, day one, plasma",1.60 (37.5) μM
same,fold increase in mean day one AUC0-∞,[8]; [10],1.9 fold
same,fold increase in mean day one Cmax,[8]; [10],2.1 fold
same,fold increase in mean day one AUC0-∞,[8]; [11],1.7 fold
same,fold increase in mean day one Cmax,[8]; [11],2.0 fold
same,potency in comparison to vorinostat,[9],four- to seven-fold more potent
